Yeast superoxide = reduction of superoxide in aged yeast, primary screen, HTS | S. cerevisiae aged cells, superoxide DHE fluorescence; active compounds read low | superoxide response (% of plate mean), % at 10 µM | 330,000 compounds, 0.18% hits;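 active = superoxide response under a set limit, about three screen SD below normal, cut at about 65% in these data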;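 note: yeast aged for seven days with compound at 30 °C before DHE staining; 100% = average MFI of all compound-treated wells on the plate with controls excluded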
GSK3B inh = human GSK3beta kinase inhibitors, primary screen, biochemical, cell-free homogeneous, HTS; Glycogen synthase kinase-3 beta (Homo sapiens), P49841; activity score (negative = inhibition), % at 10 µM; GST-GSK3beta kinase, ADP-Glo luminescence, 60 min; active compounds read low; 300,000 compounds, 0.038% hits;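 active = more than half of replicate wells score below -50%, meaning over 50% inhibition versus plate controls; inconclusive = some replicates but at most half score below -50%; inactive = no replicate scores below -50%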;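 note: 0% = median DMSO wells and -100% = median GW8510 positive control wells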
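test system = GST-tagged human GSK3beta kinase, cell-free | reagent = 25 µM ATP with peptide substrate | dosing = one dose of 10 µM per compound | schedule = 60 min reaction, RT | detection = luminescent ADP-Glo measurement of ADP formed | control set = DMSO neutral wells and GW8510 at 20 µM as positive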
PolyA inhibitor = polyadenylation inhibitors in yeast reporter cells, primary screen, luminescence, S. cerevisiae. S. cerevisiae SKY197-pL101 polyadenylation reporter, beta-gal luminescence; efflux-impaired pdr1/pdr3 knockout yeast; score 100 = 6 SD above DMSO. activity score, % at 12 µM. 300,000 compounds, 0.02% hits;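 active = lowest replicate activity score at least 50, where 100 means six control SD above control mean; inconclusive = lowest score under 50 but half or more replicates reach 50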;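 note: yeast exposed to compound for 9 h at 30 °C; higher score means more reporter readthrough which indicates perturbed polyadenylation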
STK33 inh = inhibitors of purified STK33 kinase, primary screen, biochemical, ADP-Glo luminescence, homogeneous, cell-free; Serine/threonine-protein kinase 33 (Homo sapiens), Q9BYT3; inhibition, % at 10 µM; MBP phosphorylation; AID 2661, 2010; 320,000 compounds, 0.073% hits;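 active = inhibition at or above 25%, using the most active replicate where run in duplicate; inactive = inhibition below 25%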
Target sequence (Q9BYT3 whole entry, looked up): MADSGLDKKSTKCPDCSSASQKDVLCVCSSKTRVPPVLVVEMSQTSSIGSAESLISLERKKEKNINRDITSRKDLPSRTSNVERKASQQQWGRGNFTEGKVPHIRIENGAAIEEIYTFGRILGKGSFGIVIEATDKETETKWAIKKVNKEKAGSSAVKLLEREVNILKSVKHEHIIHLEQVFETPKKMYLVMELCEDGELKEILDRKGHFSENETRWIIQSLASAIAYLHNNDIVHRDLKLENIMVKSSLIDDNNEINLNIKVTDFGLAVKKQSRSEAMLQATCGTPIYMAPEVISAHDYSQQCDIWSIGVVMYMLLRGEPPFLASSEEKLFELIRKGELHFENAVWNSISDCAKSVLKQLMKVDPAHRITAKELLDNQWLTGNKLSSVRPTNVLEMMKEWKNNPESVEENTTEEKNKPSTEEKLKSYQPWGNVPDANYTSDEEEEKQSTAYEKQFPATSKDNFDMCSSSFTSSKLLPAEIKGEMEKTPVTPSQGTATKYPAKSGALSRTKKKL
AI-2 QS modul = Vibrio harveyi AI-2 quorum sensing modulators, primary screen, JMH597 strain, luminescence/OD600 ratio; Vibrio harveyi JMH597 AI-2 luminescence/OD600 ratio, 9 h; active compounds read low; strain lacks LuxN and CqsS sensors; 0 = neutral-control median; activity change, % at 7.5 µM; 300,000 compounds, 0.4% hits; AID 2094, 2009; in the data active = activity change below about -75%, passing the limit was not always enough; inconclusive = no clear call, values can overlap the other calls;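 note: luminescence divided by OD600 gain over 9 h not by final OD600 alone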
GSK3 alpha inh = blockers of GSK3A enzyme activity – biochemical, luminescence, cell-free homogeneous, HTS, primary screen; GSK-3 alpha kinase, ADP-Glo luminescence, 60 min; inhibition, % at 10 µM; 320,000 compounds, 0.1% hits; AID 2650, 2010;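 active = more than half of replicates show inhibition above 20%; inconclusive = some but at most half of replicates above 20% inhibition; inactive = no replicate shows inhibition above 20%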;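 note: GST-tagged GSK-3 alpha with peptide substrate and 25 µM ATP; 0% = DMSO neutral wells and 100% = GW8510 positive control wells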
JMH597 growth = Vibrio harveyi growth inhibition, confirmation, counter-screen for AI-2 quorum sensing project, JMH597 strain, OD600 absorbance | shares compounds with AI-2 QS modul | 9 h; lacks LuxN and CqsS sensors | growth inhibition, % at 7.5 µM | 750 compounds, 1% hits;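 active = every replicate shows growth inhibition above 50%; inconclusive = at least half, but not all, replicates pass that cutoff; inactive = fewer than half of replicates pass it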
BB721 const-QS lum = luminescence inhibition in constitutive-on V. harveyi, confirmation, counter-screen for LuxS inhibitor project, strain BB721, luminescence readout; Vibrio harveyi BB721 luminescence, 9 h; shares compounds with AI-2 QS modul; inhibition, % at 7.5 µM; 750 compounds, 95% hits;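 active = inhibition above about 80% in every replicate, not just on average, limit read from the data; inconclusive = at least half of replicates past the limit, but not all; inactive = fewer than half of replicates past the limit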
BB721 growth = growth inhibition of V. harveyi BB721, confirmation, cytotoxicity control for AI-2 quorum sensing inhibitors, strain BB721, absorbance OD600 | 750 compounds, 3% hits | Vibrio harveyi BB721 growth, 9 h | shares compounds with AI-2 QS modul | growth inhibition, % at 7.5 µM;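 active = every replicate shows growth inhibition above 50%; inconclusive = at least half but not all replicates above 50% inhibition; inactive = under half of replicates above 50% inhibition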
JMH597 AI-2 mod = Vibrio harveyi AI-2 signaling luminescence modulation – JMH597 strain, confirmation; shares compounds with AI-2 QS modul; Vibrio harveyi JMH597 AI-2 quorum sensing luminescence, 9 h; luxN and CqsS knockout, AI-2 only; inhibition, % at 7.5 µM; 750 compounds, 97% hits; AID 2736, 2010;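 active = every replicate shows more than 75% inhibition of signal versus neutral control wells; inconclusive = half to three quarters of replicates exceed 75% inhibition; inactive = fewer than half of replicates exceed 75% inhibition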
* hit, by the source's call; ? = inconclusive; / = not tested or not shown. A selection: hits, their analogues and other compounds. The true share with any hit is near 0.72%.

SMILES | Yeast superoxide | GSK3B inh | PolyA inhibitor | STK33 inh | AI-2 QS modul | GSK3 alpha inh | JMH597 growth | BB721 const-QS lum | BB721 growth | JMH597 AI-2 mod
O=S(=O)(NCc1ccccc1)c1ccc(NC(=S)NCc2ccco2)cc1 | 106 | -2 | -18 | 1 | -97* | 6 | 16 | 100* | -60 | 100*
COc1cccc(OCc2cc(C(=O)NCc3ccc4c(c3)OCO4)no2)c1 | 88 | 0 | 19 | 0 | ? | 1 | 56 | 92* | ? | 96*
O=C(NCc1cc([N+](=O)[O-])ccc1O)c1cccc(NS(=O)(=O)c2ccccc2)c1 | 109 | 0 | 3 | -2 | 32 | -6 | / | / | / | /
COC(=O)c1ccc(OCCOc2ccccc2)cc1 | 98 | 0 | -11 | -2 | -76* | -2 | / | / | / | /
COc1ccc(N(C(=O)CNC(=O)c2ccco2)C(C(=O)NCC2CCCO2)c2ccccc2)cc1 (stereo not given) | 107 | 3 | -5 | 0 | 43 | 0 | / | / | / | /
CC(C)(CO)NCC(=O)Nc1cc(C(F)(F)F)cc(NC(=O)CNC(C)(C)CO)c1Cl | 104 | 2 | 13 | 1 | 30 | -3 | / | / | / | /
Cc1ccc(/C=N/Nc2ccc(C(=O)O)cc2)o1 | 74 | -3 | -10 | 1 | -91* | 2 | 4 | 97* | 22 | 98*
O=C(c1nnsc1S(=O)(=O)c1ccc(Cl)cc1)N1CCOCC1 | / | -2 | 20 | / | -3 | / | / | / | / | /
COc1ccccc1N=c1oc2cc(O)ccc2cc1C(=O)NCC1CCCO1 (stereo not given) | 106 | 1 | 25 | -3 | 1 | 0 | / | / | / | /
Cc1ccc(CN(C)C(=O)c2cc(COc3cccc(C(F)(F)F)c3)on2)o1 | 97 | 0 | 3 | 1 | -81* | -2 | 65* | 95* | 87* | 96*
Cc1ccsc1/C=N/NC(=O)CNC(=O)c1ccccc1 | 80 | 2 | -7 | -2 | ? | 2 | -9 | 93* | -1 | 95*
COc1ccc(S(=O)(=O)n2nc(OC(C)=O)cc2N(C(C)=O)C(C)=O)cc1 | 98 | -1 | 6 | 2 | -6 | -2 | / | / | / | /
CN(C)S(=O)(=O)c1cccc(NC(=O)Cn2cnc3ccccc3c2=O)c1 | 85 | -6 | 2 | 0 | -88* | -2 | 15 | 96* | 13 | 97*
CCCC(=O)NC(=S)Nc1ccccc1F | 101 | -1 | 15 | -2 | -85* | -2 | 21 | 92* | 24 | 87*
O=C(c1ccco1)N1CCN(C2CC(=O)N(c3ccc(F)c(Cl)c3)C2=O)CC1 (stereo not given) | 111 | 4 | 12 | 0 | 15 | -1 | / | / | / | /
CSc1ncc(Cl)c(C(=O)Nc2cccc3ccccc23)n1 | 98 | -2 | 3 | -1 | 12 | -3 | / | / | / | /
COc1ccc(OC)c(C2Nc3ccccc3NC3=C2C(=O)CC(C)(C)C3)c1 (stereo not given) | 96 | -27 | -16 | 0 | 7 | 0 | / | / | / | /
Cc1c([N+](=O)[O-])cnc(Sc2ccccc2)c1[N+](=O)[O-] | 89 | 4 | -40 | 0 | 16 | -5 | / | / | / | /
Clc1ccc(-c2noc(COc3ccccc3)n2)cc1 | 115 | 1 | 13 | -1 | ? | -1 | 1 | 86* | 15 | 94*
Clc1ccc(OCCn2cnc(Cl)c2Cl)cc1 | 104 | -2 | 18 | -1 | -84* | -1 | 11 | 88* | -330 | 92*
Cc1cccc(CSc2nnc(-c3ccco3)o2)c1 | 113 | 0 | -50 | -1 | -91* | 3 | -3 | 97* | -10 | 98*
COc1ccc(NC(=O)C2CSC(C)(C)N2C=O)cc1 (stereo not given) | 104 | -6 | -4 | -1 | -89* | -1 | 12 | 96* | 1 | 97*
CC1(C)CN(c2cccc(Br)c2)C1=O | 106 | -2 | 6 | -3 | 21 | 1 | / | / | / | /
O=C(c1cc2cc(Cl)ccc2[nH]1)N1CCN(Cc2ccc3c(c2)OCO3)CC1 | 108 | 6 | 17 | -1 | -94* | 0 | 18 | 98* | -98 | 99*
COCC(=O)Nc1ccc(S(=O)(=O)NCC2CCCO2)cc1 (stereo not given) | 97 | 4 | -7 | 0 | 3 | -2 | / | / | / | /
SMILES | Yeast superoxide | GSK3B inh | PolyA inhibitor | STK33 inh | AI-2 QS modul | GSK3 alpha inh | JMH597 growth | BB721 const-QS lum | BB721 growth | JMH597 AI-2 mod
CCN(CC)S(=O)(=O)c1ccc(NC(=O)Cn2cnc3ccccc3c2=O)cc1 | 105 | -1 | 13 | 1 | -94* | -3 | 23 | 99* | 13 | 99*
Cc1cccc(NC(=O)CCOc2ccccc2)c1 | 89 | 0 | 0 | 0 | -84* | -1 | 10 | 91* | -6 | 94*
Cc1cccc(-c2nnc(SCc3ccccc3)o2)c1 | 98 | -13 | -6 | 1 | -89* | 5 | 43 | 96* | ? | 97*
c1ccc(OCc2cc(-c3ccccc3)no2)cc1 | 90 | 0 | 5 | -2 | -96* | -1 | 1 | 99* | -1 | 100*
CN(C(=O)CC(NC(=O)c1ccccc1Cl)c1ccccc1)c1ccccc1 (stereo not given) | 97 | 1 | -4 | 0 | 12 | 0 | / | / | / | /
Cc1ccc(NC(=O)CCC(=O)c2cccs2)c(O)c1 | 110 | -2 | 12 | -1 | -82* | 0 | -11 | 93* | 3 | 95*
CCN(CC)C(=O)c1cn(CCC#N)nc1-c1ccc(F)cc1 | 95 | 1 | -3 | 0 | 39 | -1 | / | / | / | /
CCS(=O)(=O)c1ccc2oc(Nc3cccc(OC)c3)nc2c1 | 109 | -2 | -20 | -1 | ? | -1 | -11 | 82* | -31 | 88*
CCc1c(C(=O)N2CCCN(C)CC2)csc1C | 109 | 0 | -17 | 0 | 10 | -2 | / | / | / | /
COC(=O)C1C(=O)C=C(Nc2ccc(F)cc2F)CC1c1ccc(OC)cc1 (stereo not given) | 104 | -2 | -6 | 0 | 15 | -1 | / | / | / | /
